Results taken from ChEMBL document CHEMBL4257464, “Development of NMR and thermal shift assays for the evaluation of Mycobacterium tuberculosis isocitrate lyase inhibitors” (Medchemcomm, 2017).
Active and inactive are the calls of the source. No cut-off for these calls is given here. Where a SMILES comes first, the peptide text is derived from it. The star is where a group is joined. Cbz = O=C(OCc1ccccc1)*

Assays:
[1] = molecular target: T1, Isocitrate lyase 1 (Mycobacterium tuberculosis (strain CDC 1551 / Oshkosh)) (UniProt P9WKK6); assay: Binding affinity to Mycobacterium tuberculosis ICL1 expressed in Escherichia coli BL21(DE3) assessed as increase in melting temperature at 1 mM in presence of MgCl2 by SYPRO orange dye based fluorescence assay
T1 sequence (whole entry): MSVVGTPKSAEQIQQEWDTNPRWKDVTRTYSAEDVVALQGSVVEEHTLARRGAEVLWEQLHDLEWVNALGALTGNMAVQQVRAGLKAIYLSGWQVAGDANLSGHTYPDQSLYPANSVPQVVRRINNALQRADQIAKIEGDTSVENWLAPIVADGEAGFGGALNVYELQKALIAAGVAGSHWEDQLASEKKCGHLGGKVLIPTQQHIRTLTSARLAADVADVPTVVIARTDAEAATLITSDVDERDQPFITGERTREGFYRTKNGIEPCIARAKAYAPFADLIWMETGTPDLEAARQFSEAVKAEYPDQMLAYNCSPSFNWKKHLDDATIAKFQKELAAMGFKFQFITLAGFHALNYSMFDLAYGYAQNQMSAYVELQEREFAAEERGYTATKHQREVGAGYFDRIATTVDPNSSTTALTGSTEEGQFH

Isocitrate lyase 1 [2] = molecular target: T2, Isocitrate lyase 1 (Mycobacterium tuberculosis (strain CDC 1551 / Oshkosh), UniProt P9WKK6); assay: Inhibition of Mycobacterium tuberculosis ICL1 expressed in Escherichia coli BL21(DE3) using DL-isocitrate as substrate incubated for 25 mins in presence of MgCl2 by 1H NMR method
T2 sequence (P9WKK6 whole entry): T1 sequence (whole entry)
Outline: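 1H NMR assay at 500 MHz, 300 K, water-suppressed spectra recorded over time. Sample: 190 nM ICL1, 1 mM DL-isocitrate, 5 mM MgCl2, varying inhibitor concentrations, 50 mM Tris/Tris-D11 pH 7.5 in 90% H2O/10% D2O. Initial rates from linear fits up to 20% turnover; IC50 from a 3-parameter sigmoid fit. Triplicate measurements, errors given as SD.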

[3] = molecular target: T1, Isocitrate lyase 1 (Mycobacterium tuberculosis (strain CDC 1551 / Oshkosh)); assay: Inhibition of Mycobacterium tuberculosis ICL1 expressed in Escherichia coli BL21(DE3) at 100 uM using DL-isocitrate as substrate incubated for 25 mins in presence of MgCl2 by 1H NMR method
Outline: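 Direct 1H NMR time course at 500 MHz, 300 K, with excitation-sculpting water suppression. Sample: 190 nM ICL1, 1 mM DL-isocitrate, 5 mM MgCl2, 100 μM inhibitor, 50 mM Tris-D11 pH 7.5 in 90% H2O/10% D2O. Substrate consumption and product formation are tracked directly. Initial rates come from linear fits up to 20% turnover. Run in triplicate.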

Isocitrate lyase 1 [4] = molecular target: T2, Isocitrate lyase 1; assay: Inhibition of Mycobacterium tuberculosis ICL1
[5] = molecular target: T1, Isocitrate lyase 1 (Mycobacterium tuberculosis (strain CDC 1551 / Oshkosh)); assay: Binding affinity to Mycobacterium tuberculosis ICL1 expressed in Escherichia coli BL21(DE3) assessed as melting temperature at 1 mM in presence of MgCl2 by SYPRO orange dye based fluorescence assay (reference value: 43 degC)

SMILES | ΔTm [1] [°C] | inhibition [3] | further results
CC(C)[C@H](NC(=O)COc1ccc(C(=O)COc2ccccc2)c(O)c1)C(=O)O | > 0.5 | – | –
CC(C)C(NC(=O)OCc1ccccc1)C(=O)NCC(=O)NC(Cc1c[nH]c2ccccc12)C(=O)O (stereo not drawn) (Cbz-Val-Gly-Trp-OH; configuration not given here) | > 0.5 | – | –
Nc1ccc(C(=O)CC(=O)Nc2cc(C(=O)O)cc(C(=O)O)c2)cc1 | > 0.5 | – | –
COc1ccc(OCC(=O)c2c(O)cc(O)cc2O)cc1 | > 0.5 | – | –
Cc1ccc(C(=O)CC(=O)c2ccco2)c(O)c1 | > 0.5 | – | –
O=C(O)COc1ccc(C(=O)Cc2ccc3c(c2)OCCCO3)c(O)c1 | > 0.5 | – | –
NC(Cc1c[nH]c2ccccc12)C(=O)NCc1ccco1 (stereo not given) | > 0.5 | – | –
CCOC(=O)c1cc2cc(CC(=O)c3ccc(O)cc3O)ccc2o1 | > 0.5 | Active | IC50 (Isocitrate lyase 1 [2]): > 100 µM
Nc1ccc([C@H](O)[C@@H](N)CO)cc1 | > 0.5 | – | –
COc1ccc2oc(C(=O)OCC(=O)c3ccc(C)s3)c(C)c2c1 | – | inactive | –
CCCCCCc1cc(C(=O)Cc2cc3ccccc3o2)c(O)cc1O | – | inactive | –
O=C(O)CNC(=O)c1ccc(NC(=O)/C(=C/c2ccccc2)NC(=O)c2ccccc2)cc1 | > 0.5 | – | –
COC(=O)/C=C/C(=O)c1ccc(OC)cc1 | – | inactive | IC50 (Isocitrate lyase 1 [2]): 250 µM; IC50 (Isocitrate lyase 1 [4]): 30.9 µM; Tm [5]: 37.6 °C
CCc1cc(C(=O)Cc2cc3ccccc3o2)c(O)cc1OC | – | inactive | –
COc1cc(OC)c(C(=O)COC(=O)c2oc3ccccc3c2C)c(OC)c1 | – | inactive | –
CCOC(=O)c1ccc(CC(=O)c2oc3cc(O)ccc3c2C)o1 | > 0.5 | Active | IC50 (Isocitrate lyase 1 [2]): > 100 µM

SMILES | ΔTm [1] [°C] | inhibition [3] | further results
O=C(COc1ccccc1Br)c1ccc(O)cc1O | > 0.5 | – | –
NC(CC(=O)O)c1cccnc1 (stereo not given) | > 0.5 | – | –
O=C(O)CC[N+](=O)[O-] | – | Active | IC50 (Isocitrate lyase 1 [2]): 14.7 µM; Tm [5]: 40.9 °C
CCCc1cc(C(=O)Cc2cc3ccccc3o2)c(O)cc1O | > 0.5 | – | –
CCOC(=O)c1cc2cc(CC(=O)c3ccc(OC)cc3O)ccc2o1 | – | inactive | –
COc1ccc(C(=O)COC(=O)c2oc3ccc(OC)cc3c2C)c(OC)c1 | – | inactive | –
COc1ccc(CC(=O)Nc2ccc(O)cc2C(=O)O)cc1 | > 0.5 | – | –
O=C(O)C(=O)CBr [BROMOPYRUVATE] | – | Active | IC50 (Isocitrate lyase 1 [2]): 17.5 µM; Tm [5]: 52.5 °C
CCCc1cc(C(=O)Cc2cc3ccccc3o2)c(O)cc1OC | – | inactive | –
O=C(O)C1=CC=C(COc2ccc3ccc(=O)oc3c2)C1 | > 0.5 | – | –
COc1ccc(O)c(C(=O)CC(=O)c2ccccc2)c1 | > 0.5 | – | –
CCOC(=O)c1oc2ccc(CC(=O)c3c(C)cc(O)cc3O)cc2c1C | – | inactive | –
CCCCc1cc(C(=O)Cc2cc3ccccc3o2)c(O)cc1O | – | inactive | –
O=C(Cc1ccc2cccnc2c1)c1ccc(O)cc1O | > 0.5 | – | –
CC(Oc1ccc2c3c(c(=O)oc2c1)CCC3)C(=O)NCC1CCC(C(=O)O)CC1 (stereo not given) | > 0.5 | – | –
C=C(CC(=O)O)C(=O)O [ITACONATE] | – | Active | IC50 (Isocitrate lyase 1 [2]): 29.4 µM; Tm [5]: 53.3 °C
